Measurements from different studies.
Each line is one published result; the experiments were not run side by side.
Target: Homeodomain-interacting protein kinase 1 (HIPK1, Homo sapiens, UniProt Q86Z02)

SMILES | assay | conditions | measurement | value
CCCCC(=O)Nc1ccc(-c2ccc3ncn(CCC)c(=O)c3c2)cn1 | binding, competition with immobilised ligand | 0.5 µM | remaining binding | 88%
C=CC(=O)N1CCC([C@@H]2CCNc3c(C(N)=O)c(-c4ccc(Oc5ccccc5)cc4)nn32)CC1 | enzyme activity, inhibitor | 1 µM | inhibition | 26%
Cc1ccc(NC(=O)c2ccnc(C(F)(F)F)c2)cc1-c1cc(OCCO)nc(N2CCOCC2)c1 | binding, competition with immobilised ligand | 1 µM | remaining binding | 93%
C=CC(=O)N1CCC[C@@H](n2nc(-c3ccc(Oc4ccccc4)cc3)c3c(N)ncnc32)C1 | enzyme activity, inhibitor | 1 µM | inhibition | 22%
C[C@H]1CC[C@H](n2c3cnccc3c3cnc(Nc4ccc5c(n4)CCN(C(=O)CO)C5)nc32)CC1 | binding, competition with immobilised ligand | 1 µM | remaining binding | 45%
COc1ccc2oc(-c3ccc4nc(N)oc4c3)c/c(=N\c3ccccc3NC(=O)CCN)c2c1 | binding | 1 µM | remaining binding | 103%
C1=C/COCc2cc(ccc2OCCN2CCCC2)Nc2nccc(n2)-c2cccc(c2)COC/1 | binding | 0.1 µM | remaining binding | 6.7%
C#Cc1cc(-c2cc(Nc3nc(N[C@@H](C)c4ccc(F)cn4)ncc3Cl)n[nH]2)ccc1C=O | enzyme activity, inhibitor | 0.2 µM | inhibition | 22.6%
